# Test results published in PubChem BioAssay.
# Activity calls are given as the source filed them.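 How the source made its calls, unless noted: active means viability at or under a set limit in both replicates, limit being median viability minus 3 SD (cut at about 48% in these data, passing the limit was not always enough); inconclusive means at or under the limit in just one replicate; inactive means at or above the limit in both replicates.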
# Key:
# [1] = HUVEC growth inhibition – cell-based, human, primary screen (AID 575;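 active means viability at or below 30% in both replicate assays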;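 further: 100% = median of untreated cell wells with 0.1% DMSO on each plate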); conditions: HUVEC proliferation, CellTiter-Glo luminescence, 72 h; at 10 µM; stronger effect = lower value
# Outline: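 Test system: HUVEC primary cells. Quantity: 1250 endothelial cells in each well. Dosing: single-point 10 µM, DMSO 0.1% final. Incubation: 72 h treatment at 37 °C. Measured by: CTG luminescence. Control set: DMSO cell controls and MePR drug controls. Plate: collagen-coated 384-well format.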
# [2] = growth inhibitors of H69AR lung tumor, primary screen, human, duplicate replicates (AID 580); conditions: H69AR lung tumor cells viability, ATP luminescence, 72 h; at 10 µM; stronger effect = lower value;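 further: 100% = mean luminescence of untreated wells and 0% = no signal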
# [3] = reversal of MRP1-mediated doxorubicin resistance, pilot screen, H69AR cells, doxorubicin co-treatment (AID 601;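 active means viability loss from added drug above about 55%, and viability with drug at most 40%, in both replicates, limit read from the data, passing the limit was not always enough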); conditions: CellTiter-Glo, 72 h, at 10 µM; for differential viability (reversal): stronger effect = higher value
# [4] = 384-well plate pilot, post-Golgi transport modulator project, inhibition of yeast transport mutant growth (AID 636; in the data active means inhibition above about 31%); conditions: absorbance 615 nm, about 18 h, stronger effect = higher value
# [5] = growth suppression of yeast trafficking mutant, preliminary HTS, modulators of trafficking downstream of Golgi apparatus project, 1536-format plate, OD 615 nm (AID 637; in the data active means inhibition above about 30%); conditions: yeast transport mutant growth, absorbance 615 nm, 18 h; stronger effect = higher value
# [6] = H69AR cells + 2 uM doxorubicin, measured here: viability with 2 uM doxorubicin, stronger effect = lower value
# [7] = H69AR cells, compound alone cytotoxicity
Structure (SMILES),viability [1],viability [2],differential viability (reversal) ([3]; H69AR cells + 2 uM doxorubicin),"viability [3, 6]","viability [3, 7]",inhibition [4],inhibition [5]
O=C1C=C(NCc2ccco2)C2(CCCCC2)O1,95.7% (inactive),105% (inactive),22.5% (inactive),82.2%,105%,-1.95% (inactive),5.08% (inactive)
Cc1ccc2nc(CSc3nnc(-c4ccco4)n3-c3ccccc3)cc(=O)n2c1,109% (inactive),87.2% (inactive),-10.8% (inactive),98%,87.2%,4.81% (inactive),16.4% (inactive)
O=C(NCCN1CCCC1)C1COc2ccccc2O1 (stereo not given),105% (inactive),95.7% (inactive),1.77% (inactive),93.9%,95.7%,-7.14% (inactive),-3.02% (inactive)
COc1ccc(-c2coc3c(CN4CCCCC4)c(O)c(CN4CCCCC4)c(O)c3c2=O)cc1,76.7% (inactive),1.48% (active),-0.025% (inactive),1.5%,1.48%,0% (inactive),6.19% (inactive)
O=C(Nc1cc(C(F)(F)F)ccc1Cl)C1CCN(c2nnc(-n3cccc3)s2)CC1,80.2% (inactive),70.9% (inactive),7.64% (inactive),63.3%,70.9%,-6% (inactive),2.22% (inactive)
Oc1ccc(-c2onc(C(F)(F)F)c2-c2cscn2)c(O)c1,108% (inactive),103% (inactive),5.71% (inactive),97.3%,103%,-2.99% (inactive),4.92% (inactive)
Nc1nc(Nc2ccc(Cl)cc2Cl)nc(C(F)(F)F)n1,73.9% (inactive),89.8% (inactive),11.7% (inactive),78%,89.8%,-5.6% (inactive),11.3% (inactive)
Cc1csc(NC(=O)c2cccc(S(=O)(=O)N3CCCCC3)c2)n1,70.6% (inactive),87.5% (inactive),-3.96% (inactive),91.5%,87.5%,-3.51% (inactive),-9.05% (inactive)
O=C(COC(=O)c1ccc(NS(=O)(=O)c2ccc3c(c2)OCCO3)cc1)NCC1CCCO1 (stereo not given),104% (inactive),107% (inactive),11.2% (inactive),95.8%,107%,-1.69% (inactive),-7.78% (inactive)
CCn1c(SCC(=O)NCCc2ccc(Cl)cc2)nnc1-c1cccs1,87.7% (inactive),98.9% (inactive),4.62% (inactive),94.3%,98.9%,4.03% (inactive),3.17% (inactive)
COc1ccc(CCNS(=O)(=O)c2ccc(C(=O)NCc3ccco3)cc2)cc1OC,83.4% (inactive),80.9% (inactive),-4.64% (inactive),85.6%,80.9%,1.3% (inactive),10.9% (inactive)
C=CCNc1oc(-c2cccc3ccccc23)nc1C#N,92.5% (inactive),84.8% (inactive),0.75% (inactive),84.1%,84.8%,-5.47% (inactive),-0.95% (inactive)
CCS(=O)(=O)c1nc2ccccc2n1CC(=O)N1CCOCC1,95.4% (inactive),91% (inactive),3.73% (inactive),87.2%,91%,-5.32% (inactive),-1.27% (inactive)
S=c1[nH]ncn1-c1ccccn1,81.6% (inactive),93.9% (inactive),-4.69% (inactive),98.6%,93.9%,-5.33% (inactive),-0.63% (inactive)
C=Cn1c(N2CCOCC2)nc2c1c(=O)[nH]c(=O)n2C,98.8% (inactive),97.1% (inactive),8.31% (inactive),88.8%,97.1%,-4.8% (inactive),1.59% (inactive)
COC(=O)c1ccc2c(c1)C(=O)N(C1CCCCC1)C2=O,105% (inactive),104% (inactive),7.39% (inactive),96.7%,104%,-2.93% (inactive),1.11% (inactive)
CCC1(CC)C(=O)N(C)C(=O)NC1=NCc1ccccc1,110% (inactive),93.1% (inactive),-1.67% (inactive),94.7%,93.1%,-7.07% (inactive),3.02% (inactive)
COc1ccc(S(=O)(=O)NCc2ccco2)cc1-c1nnc2c3ccccc3c(C)nn12,88.1% (inactive),83.9% (inactive),-10.3% (inactive),94.2%,83.9%,-5.92% (inactive),7.14% (inactive)
COCCN(CC(=O)Nc1ccccc1C)S(=O)(=O)c1ccc(S(=O)(=O)N2CCCC2)cc1,101% (inactive),95.7% (inactive),4.26% (inactive),91.5%,95.7%,-7.2% (inactive),4.13% (inactive)
Cc1ccc(OCc2nnc(SCC(=O)Nc3ccc4c(c3)OCO4)n2C)cc1,91.2% (inactive),76.9% (inactive),-22.4% (inactive),99.3%,76.9%,-7.07% (inactive),6.98% (inactive)
